Reference: ChEMBL document CHEMBL4049452 (J Med Chem, 2017)

Key:
[1] = Tmax in C57/BL6 mouse at 1 mg/kg, sc by LC-MS/MS analysis; assay type: ADME, organism-based; conditions: in vivo
Summary of the method: (§1)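 Female C57/Bl6 mice given single 1 mg/kg sc dose; animals sacrificed and blood collected at 0.083, 0.25, 1, 2, 4, 8, 16 and 24 h. Plasma analysed by LC-MS/MS after protein precipitation; parameters from mean plasma concentrations by noncompartmental analysis.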

[2] = biological target: Glucagon receptor (Homo sapiens, UniProt P47871); test: Agonist activity at human glucagon receptor expressed in HEK293 cells assessed as cAMP accumulation after 30 mins by HTRF assay; assay type: functional, cell-based
[3] = Cmax in C57/BL6 mouse at 1 mg/kg, sc by LC-MS/MS analysis; assay type: ADME, organism-based; design: dose 1 mg/kg, route subcutaneous; conditions: in vivo; summary of the method: as §1
[4] = Half life in C57/BL6 mouse at 1 mg/kg, sc by LC-MS/MS analysis; assay type: ADME, organism-based; conditions: in vivo; summary of the method: as §1
[5] = AUC in C57/BL6 mouse at 1 mg/kg, sc by LC-MS/MS analysis; assay type: ADME, organism-based; conditions: in vivo; summary of the method: as §1
[6] = biological target: Glucagon-like peptide 1 receptor (Homo sapiens, UniProt P43220); test: Agonist activity at human GLP-1 receptor expressed in HEK293 cells assessed as cAMP accumulation after 30 mins by HTRF assay; assay type: functional, cell-based
Glucagon-like peptide 1 receptor, sequence (P43220 whole entry): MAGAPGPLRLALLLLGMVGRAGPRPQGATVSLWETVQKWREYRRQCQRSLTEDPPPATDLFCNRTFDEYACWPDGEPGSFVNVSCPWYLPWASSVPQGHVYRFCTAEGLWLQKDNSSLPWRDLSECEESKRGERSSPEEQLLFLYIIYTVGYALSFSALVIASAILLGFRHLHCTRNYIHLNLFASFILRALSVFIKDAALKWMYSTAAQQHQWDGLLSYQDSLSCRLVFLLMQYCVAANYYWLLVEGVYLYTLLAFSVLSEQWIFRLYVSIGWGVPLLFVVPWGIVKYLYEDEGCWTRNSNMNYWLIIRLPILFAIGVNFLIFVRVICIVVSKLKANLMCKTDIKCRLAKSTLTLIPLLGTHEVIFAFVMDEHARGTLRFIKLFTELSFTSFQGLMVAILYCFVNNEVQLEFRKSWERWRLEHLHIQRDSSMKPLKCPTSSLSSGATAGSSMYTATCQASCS

Glucagon receptor, sequence (P47871 whole entry): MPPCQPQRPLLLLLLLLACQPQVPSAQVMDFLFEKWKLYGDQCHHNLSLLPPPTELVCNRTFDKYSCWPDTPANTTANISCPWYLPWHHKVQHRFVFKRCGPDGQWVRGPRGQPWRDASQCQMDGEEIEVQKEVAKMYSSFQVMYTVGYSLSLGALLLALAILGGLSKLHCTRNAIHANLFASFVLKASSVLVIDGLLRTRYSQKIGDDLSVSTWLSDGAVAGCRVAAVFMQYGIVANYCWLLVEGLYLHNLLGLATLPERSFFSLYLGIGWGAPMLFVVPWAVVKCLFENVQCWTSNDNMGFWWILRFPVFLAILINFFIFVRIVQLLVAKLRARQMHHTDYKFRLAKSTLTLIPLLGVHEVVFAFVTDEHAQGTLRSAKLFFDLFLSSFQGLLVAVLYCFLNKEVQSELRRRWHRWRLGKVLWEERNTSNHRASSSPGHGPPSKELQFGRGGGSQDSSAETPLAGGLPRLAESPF

Row | Compound | Tmax [1] [h] | EC50 [2] [nM] | Cmax [3] [ng/mL] | half-life [4] [h] | AUC [5] [ng·h/mL] | EC50 [6] [nM]
1 | CCCCCCCCCCCCCCCC(=O)N[C@@H](CCC(=O)NCCCC[C@H](NC(=O)[C@H](CO)NC(=O)[C@@H]1CCCN1C(=O)[C@@H]1CCCN1C(=O)[C@@H]1CCCN1C(=O)[C@H](C)NC(=O)CNC(=O)[C@H](CO)NC(=O)[C@H](CO)NC(=O)[C@@H]1CCCN1C(=O)CNC(=O)CNC(=O)[C@H](CC(N)=O)NC(=O)[C@H](CCCCN)NC(=O)[C@H](CC(C)C)NC(=O)[C@H](Cc1c[nH]c2ccccc12)NC(=O)[C@H](CCC(=O)O)NC(=O)[C@@H](NC(=O)[C@H](Cc1ccccc1)NC(=O)[C@H](CC(=O)O)NC(=O)[C@H](CCC(N)=O)NC(=O)[C@H](C)NC(=O)[C@H](CCCNC(=N)N)NC(=O)[C@H](CCCNC(=N)N)NC(=O)[C@H](CO)NC(=O)[C@H](CC(=O)O)NC(=O)[C@H](CCSC)NC(=O)[C@H](CCC(N)=O)NC(=O)[C@H](CCCCN)NC(=O)[C@H](CO)NC(=O)[C@H](CC(C)C)NC(=O)[C@H](CC(=O)O)NC(=O)[C@H](CO)NC(=O)[C@@H](NC(=O)[C@H](Cc1ccccc1)NC(=O)[C@@H](NC(=O)CNC(=O)[C@H](CCC(N)=O)NC(=O)[C@H](CO)NC(=O)[C@@H](N)Cc1cnc[nH]1)[C@@H](C)O)[C@H](C)O)[C@@H](C)CC)C(N)=O)C(N)=O | 2 | 0.0062 | 3450 | 2.2 | 17000 | 0.0052
2 | CC[C@H](C)[C@H](NC(=O)[C@H](Cc1ccccc1)NC(=O)[C@H](CC(C)C)NC(=O)[C@H](CCCNC(=N)N)NC(=O)[C@@H](NC(=O)[C@H](CCCNC(=N)N)NC(=O)[C@H](CCCNC(=N)N)NC(=O)[C@H](CO)NC(=O)[C@H](CC(=O)O)NC(=O)[C@H](CCSC)NC(=O)[C@H](CCC(N)=O)NC(=O)[C@H](CCCCN)NC(=O)[C@H](CO)NC(=O)[C@H](CC(C)C)NC(=O)[C@H](CC(=O)O)NC(=O)[C@H](CO)NC(=O)[C@@H](NC(=O)[C@H](Cc1ccccc1)NC(=O)[C@@H](NC(=O)CNC(=O)[C@H](CCC(=O)O)NC(=O)CNC(=O)[C@@H](N)Cc1cnc[nH]1)[C@@H](C)O)[C@@H](C)O)C(C)C)C(=O)N[C@@H](CCC(=O)O)C(=O)N[C@@H](Cc1c[nH]c2ccccc12)C(=O)N[C@@H](CC(C)C)C(=O)N[C@@H](CCCCN)C(=O)N[C@@H](CC(N)=O)C(=O)NCC(=O)NCC(=O)N1CCC[C@H]1C(=O)N[C@@H](CO)C(=O)N[C@@H](CO)C(=O)NCC(=O)N[C@@H](C)C(=O)N1CCC[C@H]1C(=O)N1CCC[C@H]1C(=O)N1CCC[C@H]1C(=O)N[C@@H](CO)C(N)=O |  | 58000 |  |  |  | 0.0018
3 | CCCCCCCCCCCCCCCC(=O)N[C@@H](CCC(=O)NCCCC[C@H](NC(=O)[C@@H]1CCCN1C(=O)[C@@H]1CCCN1C(=O)[C@@H]1CCCN1C(=O)[C@H](C)NC(=O)CNC(=O)[C@H](CO)NC(=O)[C@H](CO)NC(=O)[C@@H]1CCCN1C(=O)CNC(=O)CNC(=O)[C@H](CC(N)=O)NC(=O)[C@H](CCCCN)NC(=O)[C@H](CC(C)C)NC(=O)[C@H](Cc1c[nH]c2ccccc12)NC(=O)[C@H](CCC(=O)O)NC(=O)[C@@H](NC(=O)[C@H](Cc1ccccc1)NC(=O)[C@H](CC(=O)O)NC(=O)[C@H](CCC(N)=O)NC(=O)[C@H](C)NC(=O)[C@H](CCCNC(=N)N)NC(=O)[C@H](CCCNC(=N)N)NC(=O)[C@H](CO)NC(=O)[C@H](CC(=O)O)NC(=O)[C@H](CCSC)NC(=O)[C@H](CCC(N)=O)NC(=O)[C@H](CCCCN)NC(=O)[C@H](CO)NC(=O)[C@H](CC(C)C)NC(=O)[C@H](CC(=O)O)NC(=O)[C@H](CO)NC(=O)[C@@H](NC(=O)[C@H](Cc1ccccc1)NC(=O)[C@@H](NC(=O)CNC(=O)[C@H](CCC(N)=O)NC(=O)[C@H](CO)NC(=O)[C@@H](N)Cc1cnc[nH]1)[C@@H](C)O)[C@@H](C)O)[C@@H](C)CC)C(N)=O)C(N)=O |  | 0.0063 |  |  |  | 0.0058
4 | CC[C@H](C)[C@H](NC(=O)[C@H](Cc1ccccc1)NC(=O)[C@H](CC(C)C)NC(=O)[C@H](CCCNC(=N)N)NC(=O)[C@@H](NC(=O)[C@H](C)NC(=O)[C@H](CCC(=O)O)NC(=O)[C@H](CCC(=O)O)NC(=O)[C@H](CCC(=O)O)NC(=O)[C@H](CCSC)NC(=O)[C@H](CCC(N)=O)NC(=O)[C@H](CCCCN)NC(=O)[C@H](CO)NC(=O)[C@H](CC(C)C)NC(=O)[C@H](CC(=O)O)NC(=O)[C@H](CO)NC(=O)[C@@H](NC(=O)[C@H](Cc1ccccc1)NC(=O)[C@@H](NC(=O)CNC(=O)[C@H](CCC(=O)O)NC(=O)CNC(=O)[C@@H](N)Cc1cnc[nH]1)[C@@H](C)O)[C@@H](C)O)C(C)C)C(=O)N[C@@H](CCC(=O)O)C(=O)N[C@@H](Cc1c[nH]c2ccccc12)C(=O)N[C@@H](CC(C)C)C(=O)N[C@@H](CCSC)C(=O)N[C@@H](CC(N)=O)C(=O)N[C@H](C(=O)N[C@@H](CCCCN)C(=O)N[C@@H](CCCNC(=N)N)C(=O)N[C@@H](CC(N)=O)C(=O)N[C@@H](CCCNC(=N)N)C(=O)NCC(=O)N[C@@H](C)C(=O)N1CCC[C@H]1C(=O)N1CCC[C@H]1C(=O)N1CCC[C@H]1C(=O)N[C@@H](CO)C(N)=O)[C@@H](C)O |  | > 100000 |  |  |  | 0.0012
5 | H-HGEGTFTSDLSKQMDSRRAQDFVEWLKNGGPSSGAPPPS-NH2 |  | 10000 |  |  |  | 0.0222
6 | H-HGEGTFTSDLSKQMDSRRAQDFVQWLKNGGPSSGAPPPS-NH2 |  | 42000 |  |  |  | 0.0558
7 | H-HSEGTFTSDLSKQMDSRRAQDFIEWLKNGGPSSGAPPPS-NH2 |  | 170 |  |  |  | 
8 | H-HSQGTFTSDLSKQMDSRRAQDFIEWLKNG-NH2 |  | 0.0019 |  |  |  | 0.0082
9 | H-HSQGTFTSDLSKQMDSRRAQDFIEWLKNGGPSS-NH2 |  | 0.0089 |  |  |  | 0.0153
10 | H-HSQGTFTSDLSKQMDSRRAQDFIEWLKNGGPSSNNIA-NH2 |  | 0.0156 |  |  |  | 0.0172
11 | H-HSQGTFTSDLSKQMEEEAVRLFIEWLMNTKRNRGAPPPS-NH2 |  | 1.24 |  |  |  | 0.0022
